Screening results deposited in PubChem by several laboratories.
ANO1 activ – activates or potentiates the mouse TMEM16A chloride channel | AID 623877 | B-score at 10 µM | hit rate 0.3% among 340,000 | Q8BHY3 | HEK293 TMEM16A/YFP-H148Q/I152L, iodide quench fluorescence; active compounds read low;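 active = fluorescence-ratio B-score plate-corrected deviation score at least 3 library SD below zero, with starting fluorescence score within 5 deviations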;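 note: channel opened by trigger with iodide after compound preincubation; score built on the fluorescence ratio of max minus min over baseline; more negative score means more quench and so TMEM16A activation or potentiation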
UBC13 inh – inhibitors of human UBC13 polyubiquitin chain formation. inhibition, % at 20 µM. TR-FRET. P61088. hit rate 0.47% among 330,000; in the data active = inhibition above about 45%, passing the limit was not always enough
Apaf-1 inh – inhibitors of human Apaf-1 apoptosome; O14727; reconstituted apoptosome caspase-3 activity, DEVD-Rh110 fluorescence; inhibition, % at 20 µM; hit rate 0.71% among 330,000; active = inhibition of at least 40% at 20 µM;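 note: plate controls were DMSO wells for no effect and DEVD-CHO caspase inhibitor wells for full effect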
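Assay system – apoptosome proteins · Medium – Hepes buffer, pH 7.5 · Also added – cytochrome c with DEVD-Rh110 · Timing – 30 min compound preincubation, 50 min activation, room temperature · Detection – Rh110 fluorescence, excitation 480 nm, emission 540 nm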
FID counter – fluorescent intercalator displacement, NS3 helicase counter-screen. DNA fluorescent intercalator displacement, fluorescence. inhibition, % at 7.9 µM. hit rate 0.17% among 290,000; in the data active = inhibition above about 37%;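 note: 0% = vehicle and 100% = reference compound; higher means more ethidium bromide displaced from hairpin DNA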
ANO1 block – inhibitors of mouse TMEM16A calcium-activated chloride channel; Q8BHY3; HEK293 TMEM16A/YFP iodide influx fluorescence, ionomycin; normalized B-score (activity score, 25-100; higher = stronger inhibition) at 10 µM; hit rate 1.2% among 310,000; AID 588511;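 active = ratio plate-corrected score three or more library SD toward inhibition, starting fluorescence score within five deviations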;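 note: score derived from kinetic fluorescence span divided by baseline fluorescence per well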
Starred values were filed as active, the others as inactive; i = inactive; ? = inconclusive; . = not tested or not shown. Hits are enriched below; roughly 2.4% of the tested compounds scored in any of these assays.

SMILES | ANO1 activ | UBC13 inh | Apaf-1 inh | FID counter | ANO1 block
O=C(NC(=S)Nn1cnc2c(cnn2-c2ccccc2)c1=O)c1ccc(Oc2ccccc2)cc1 | i | -12 | 41* | -4 | i
O=C(NCCCN1CCCC1=O)Nc1ccc([N+](=O)[O-])cc1 | . | -1 | 0 | 4 | i
CCCCc1ccc(NC(=S)NCc2cccs2)cc1 | i | -6 | 15 | -14 | 100*
C[N+](C)(C)CCOC(N)=O | -5.7* | -6 | -6 | . | i
CCOC(=O)C1=C(C)N=c2s/c(=C\c3ccc(O)c([N+](=O)[O-])c3)c(=O)n2C1c1ccccc1OC (configuration not stated) | i | -209 | 15 | -14 | 100*
Cc1ccc(NC(=O)c2cnc(SCC(=O)c3ccccc3)n(C)c2=O)cc1 | i | ? | 8 | . | i
O=C(CCc1c[nH]c2ccccc12)NCC(=O)Nc1ccc(F)c(F)c1F | -6.3* | -7 | -2 | 3 | i
COc1ccc(OC)c(C2=Nn3c(nnc3-c3ccco3)SC2)c1 | i | 7 | -5 | -7 | i
Cc1cc(F)ccc1S(=O)(=O)Nc1ncnc2sc3c(c12)CCC3 | i | -3 | 6 | -28 | i
COc1cccc(C(=O)C2CCCN(C/C=C/c3ccccc3OC)C2)c1 (configuration not stated) | i | -5 | 12 | 23 | i
CCCSc1ccc([C@@H]2[C@@H]3C(=O)N(C)C(=O)[C@@H]3[C@]3(C(=O)OC)CCCN23)cc1OC | i | -8 | 10 | . | i
CCOC(=O)Cc1csc(N/C(=N/S(=O)(=O)c2ccc(Cl)cc2)c2ccccc2)n1 | i | -5 | 63* | -32 | i
Cc1nn(C(C)C(=O)NC(C)CCc2ccccc2)c(=O)c2cc3occc3n12 (configuration not stated) | i | -8 | 10 | -45 | i
CN1CCN(C(=O)NC2CCCCC2)CC1 | i | -1 | -1 | 6 | i
CCc1ccc(OCCOCC(O)CN2CCN(Cc3ccc(Cl)cc3)CC2)cc1 (configuration not stated) | i | 27 | 8 | 17 | 100*
Cc1cccc(C)c1-n1cccc1/C=C1/C(=N)N2C(=NC1=O)SN=C2S(C)(=O)=O | i | -3 | 3 | -24 | 25*
CCN(CCCNC(=O)CCc1nc(-c2ccc(OC)cc2)no1)c1cccc(C)c1 | i | 13 | 18 | -9 | 100*
C=CCSc1nc(-c2ccccc2)c(C#N)c(=O)[nH]1 | i | 38 | -16 | -21 | i
CO/N=C/c1ccc(N2CCN(C(=O)c3ccc(Cl)cc3Cl)CC2)c([N+](=O)[O-])c1 | i | -7 | 18 | -16 | 100*
Cc1cc(C)n2nc(SC(C)C(=O)N3CCOCC3)nc2n1 (configuration not stated) | i | -2 | -7 | . | .
O=C1c2ccccc2S(=O)(=O)c2cc(C(=O)N(c3ccccn3)c3ccccn3)ccc21 | -7.5* | -6 | 4 | 2 | i
CCCN(CCC)C(=O)CSc1nc2n[nH]c(C)c2c(=N)n1-c1ccc(OCC)cc1 | i | -1 | 31 | -10 | i
C[C@H](NC(=O)c1nc[nH]c1C(=O)N(C)Cc1ccccc1)c1ccccc1 | i | 15 | -1 | . | .
COc1ccc(CC2=CC(=O)c3ccccc3C2=O)cc1 | i | -27 | 50* | 0 | i
O=C(Nc1ccc(F)cc1)c1ccc2snnc2c1 | i | 2 | -3 | -5 | i
SMILES | ANO1 activ | UBC13 inh | Apaf-1 inh | FID counter | ANO1 block
COc1ccccc1N1CCN(C(=O)c2oc3cc(C)cc(C)c3c2C)CC1 | i | -3 | 37 | -30 | 25*
FC(F)Sc1ccc(NC(=S)NCC2CCCCC2)cc1 | i | 17 | -2 | -7 | 100*
CCOc1cc(/C=N/NC(=O)c2cccnc2)cc(Br)c1OCC(N)=O | i | -15 | 6 | -19 | i
O=[N+]([O-])c1ccc(NNC(=S)Nc2ccc(F)cc2)cc1 | i | -9 | -4 | 3 | 100*
CC1=NOC(=O)/C1=C\c1ccc(-c2cccc(Cl)c2)o1 | i | -18 | 28 | 7 | 100*
Cc1cccc(-c2nc(NCCCN(C)C)c3ccccc3n2)c1 | i | 24 | 3 | 63* | i
COc1ccc(F)c(CN2CCC(CO)(Cc3cccc(C(F)(F)F)c3)CC2)c1 | i | 9 | -6 | 39* | i
CC1(OC(=O)c2cccs2)C(=O)C=C2C=C3CCCN3C=C2C1=O (configuration not stated) | i | -105 | 62* | . | i
Cc1ccc(NC(=O)c2ccc(NCCCN3CCC(C)CC3)c([N+](=O)[O-])c2)cc1F | i | -4 | -1 | 41* | i
CCOc1cc(CNC2CCCC2)cc(Cl)c1OCc1ccccc1 | i | 38 | 14 | 39* | i
O=C(OCCCCN1C(=O)c2ccccc2C1=O)c1ccc(S(=O)(=O)N2CCCC2)cc1 | i | 5 | 12 | -1 | 25*
Cc1ccc(C(=O)NNC(=O)C2CCN(S(=O)(=O)c3ccc(Cl)cc3)CC2)cc1 | i | 40 | 2 | -14 | i
c1ccc(-c2csc(=Nc3cccnc3)n2CC2CCCO2)cc1 (configuration not stated) | i | 7 | -9 | -15 | i
c1cnc(N2CCN(Cc3ccc4c(c3)OCO4)CC2)nc1 | i | 12 | -7 | -1 | i
CCc1ncc(C)[nH]1 | . | 8 | -5 | -3 | i
COc1ccc(/C=C2\CCCC(C(=O)C(F)(F)F)=C2O)cc1 | i | -12 | 18 | -5 | i
Cc1nnc2n(C3CCCCC3)c(=O)c3c4c(sc3n12)COC(C)(C)C4 | -15* | -5 | 8 | -30 | i
O=C1C(Cl)=C(Nc2ccccc2)C(=O)c2ccccc21 | i | . | . | 4 | i
O=C(NCCSCc1c(F)cccc1Cl)Nc1ccccc1 | i | 7 | 6 | -14 | i
COc1ccc(N2CCn3c2nc2c3c(=O)n(CCc3ccccc3)c(=O)n2C)c(OC)c1 | . | . | . | 4 | .
CCC1(c2ccc(F)cc2)NC(=O)N(CC(=O)NCC(=O)Nc2cccc(C)c2C)C1=O (configuration not stated) | i | -4 | 4 | . | 25*
CCN(CC)CCNC(=S)Nc1ccc2nc(N3CCN(C)CC3)cc(C)c2c1 | i | 7 | 2 | 44* | i
